The record followed here is ChEMBL document CHEMBL1139596, “Non-competitive inhibitors of metabotropic glutamate receptor 5 (mGluR5)” (Bioorg Med Chem Lett, 2005).

Biological target in one data set: not listed separately
The data set is described as follows: Inhibitory activity against metabotropic glutamate receptor 5 (mGluR5). An outline of the steps: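 Functional FLIPR assay in CHO cells transfected with mGlu5 receptor.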
The Ki is a measure of affinity in units of concentration, obtained from inhibition or displacement. Compound `Cc1ccc(C(=O)COC(=O)c2ccc(N3C(=O)C4CC=CCC4C3=O)cc2)cc1[N+](=O)[O-]` (stereo not drawn) displayed a Ki of 3790 nM. Consider `O=C(COC(=O)c1ccc(N2C(=O)C3CC=CCC3C2=O)cc1)c1ccc2ccccc2c1` (stereo not drawn), for which the affinity corresponds to a Ki of 303 nM. Compound `COc1ccc(C(=O)COC(=O)c2ccc(N3C(=O)C4CC=CCC4C3=O)cc2)cc1OC` (stereo not drawn) returned a Ki of 1600 nM. This Ki is about 5.3-fold higher than that of the compound before. `Cc1ccc(C(=O)COC(=O)c2ccc(N3C(=O)[C@H]4CCCC[C@H]4C3=O)cc2)cc1C` displayed a Ki of 190 nM. The same measure, in the same setting: the value for `O=C(COC(=O)c1ccc(N2C(=O)C3CC=CCC3C2=O)cc1)c1ccc2c(c1)CCC2` (stereo not drawn) was 401 nM; that for `O=C(COC(=O)c1ccc(N2C(=O)C3CC=CCC3C2=O)cc1)c1ccc(N2CCCC2)cc1` (stereo not drawn) was 1090 nM; that for `COc1ccc(C(=O)COC(=O)c2ccc(N3C(=O)C4CC=CCC4C3=O)cc2)cc1[N+](=O)[O-]` (stereo not drawn) was 1680 nM. `Cc1ccc(C(=O)COC(=O)c2ccc(N3C(=O)CC(C)C3=O)cc2)cc1C` (stereo not drawn): the affinity corresponds to a Ki of 411 nM. Still for that read-out and setting: the value for `Cc1ccc(C(=O)COC(=O)c2ccc(N3C(=O)C4CCC(C)CC4C3=O)cc2)cc1C` (stereo not drawn) was 113 nM; that for `O=C(COC(=O)c1ccc(N2C(=O)C3CC=CCC3C2=O)cc1)c1ccc(C2CCCCC2)cc1` (stereo not drawn) was 18000 nM; that for `O=C(COC(=O)c1ccc(N2C(=O)C3CC=CCC3C2=O)cc1)c1ccc(N2CCOCC2)cc1` (stereo not drawn) was 3360 nM. Same read-out and setting: the value for `Cc1ccc(C(=O)COC(=O)c2ccc(N3C(=O)C4CC=CCC4C3=O)cc2)cc1` (stereo not drawn) was 9480 nM. For `Cc1ccc(C(=O)COC(=O)c2ccc(N3C(=O)C4CC(Br)C(Br)CC4C3=O)cc2)cc1C` (stereo not drawn), the inhibitory constant (Ki) was 98 nM.

`Cc1ccc(C(=O)COC(=O)c2ccc(N3C(=O)CCCC3=O)cc2)cc1C` showed a Ki of 3270 nM. `CC1=CCC2C(=O)N(c3ccc(C(=O)OCC(=O)c4ccc(C)c(C)c4)cc3)C(=O)C2C1` (stereo not drawn) registered a Ki of 216 nM.

`Cc1ccc(C(=O)COC(=O)c2ccc(N3C(=O)CC(C)CC3=O)cc2)cc1C` returned a Ki of 1840 nM. On the same count and under the same terms, the value for `CC1=C(C)C(=O)N(c2ccc(C(=O)OCC(=O)c3ccc(C)c(C)c3)cc2)C1=O` was 6430 nM. The compound `O=C(COC(=O)c1ccc(N2C(=O)C3CC=CCC3C2=O)cc1)c1ccc2c(c1)OCCO2` (stereo not drawn) returned a Ki of 2040 nM. Compound `Cc1ccc(C(=O)COC(=O)c2ccc(N3C(=O)[C@@H]4CCCC[C@H]4C3=O)cc2)cc1C` yielded an inhibitory constant (Ki) of 150 nM. Compound `CC1=CC(=O)N(c2ccc(C(=O)OCC(=O)c3ccc(C)c(C)c3)cc2)C1=O` displayed an inhibition constant (Ki) of 4800 nM.

The compound `Cc1ccc(C(=O)COC(=O)c2ccc(N3C(=O)C4CC=CCC4C3=O)cc2)cc1C` (stereo not drawn) returned an inhibitory constant (Ki) of 172 nM. As for `Cc1ccc(C(=O)COC(=O)c2ccc(N3C(=O)CCC3=O)cc2)cc1C`, affinity was put at a Ki of 506 nM. This Ki lies about 2.9-fold higher than the previous one. Compound `O=C(COC(=O)c1ccc(N2C(=O)C3CC=CCC3C2=O)cc1)c1ccc2c(c1)CCCC2` (stereo not drawn) yielded an inhibition constant Ki of 171 nM. Turning to `Cc1ccc(C(=O)COC(=O)c2ccc(N3C(=O)C4C5C=CC(C5)C4C3=O)cc2)cc1C` (stereo not drawn), the affinity, expressed as Ki, was 1010 nM.

System in the next data set: not listed separately
The data set is described as follows: Half life was determined; 1-2h. In kind it is ADME.
For orientation: half-life means the time needed for the level to fall by half in the phase considered. In turn, `Cc1ccc(C(=O)COC(=O)c2ccc(N3C(=O)C4CCC(C)CC4C3=O)cc2)cc1C` (stereo not drawn) showed a half-life of 2 h. In turn, `Cc1ccc(C(=O)COC(=O)c2ccc(N3C(=O)CCC3=O)cc2)cc1C` showed a half-life of 2 h.

In the next data set the target is Metabotropic glutamate receptor 5 (Homo sapiens) (UniProt P41594). The data set is described as follows: Percent inhibition against metabotropic glutamate receptor 5 (mGluR5) at 10 uM.
Metabotropic glutamate receptor 5 (Homo sapiens), sequence (P41594 21-1212 limits assumed): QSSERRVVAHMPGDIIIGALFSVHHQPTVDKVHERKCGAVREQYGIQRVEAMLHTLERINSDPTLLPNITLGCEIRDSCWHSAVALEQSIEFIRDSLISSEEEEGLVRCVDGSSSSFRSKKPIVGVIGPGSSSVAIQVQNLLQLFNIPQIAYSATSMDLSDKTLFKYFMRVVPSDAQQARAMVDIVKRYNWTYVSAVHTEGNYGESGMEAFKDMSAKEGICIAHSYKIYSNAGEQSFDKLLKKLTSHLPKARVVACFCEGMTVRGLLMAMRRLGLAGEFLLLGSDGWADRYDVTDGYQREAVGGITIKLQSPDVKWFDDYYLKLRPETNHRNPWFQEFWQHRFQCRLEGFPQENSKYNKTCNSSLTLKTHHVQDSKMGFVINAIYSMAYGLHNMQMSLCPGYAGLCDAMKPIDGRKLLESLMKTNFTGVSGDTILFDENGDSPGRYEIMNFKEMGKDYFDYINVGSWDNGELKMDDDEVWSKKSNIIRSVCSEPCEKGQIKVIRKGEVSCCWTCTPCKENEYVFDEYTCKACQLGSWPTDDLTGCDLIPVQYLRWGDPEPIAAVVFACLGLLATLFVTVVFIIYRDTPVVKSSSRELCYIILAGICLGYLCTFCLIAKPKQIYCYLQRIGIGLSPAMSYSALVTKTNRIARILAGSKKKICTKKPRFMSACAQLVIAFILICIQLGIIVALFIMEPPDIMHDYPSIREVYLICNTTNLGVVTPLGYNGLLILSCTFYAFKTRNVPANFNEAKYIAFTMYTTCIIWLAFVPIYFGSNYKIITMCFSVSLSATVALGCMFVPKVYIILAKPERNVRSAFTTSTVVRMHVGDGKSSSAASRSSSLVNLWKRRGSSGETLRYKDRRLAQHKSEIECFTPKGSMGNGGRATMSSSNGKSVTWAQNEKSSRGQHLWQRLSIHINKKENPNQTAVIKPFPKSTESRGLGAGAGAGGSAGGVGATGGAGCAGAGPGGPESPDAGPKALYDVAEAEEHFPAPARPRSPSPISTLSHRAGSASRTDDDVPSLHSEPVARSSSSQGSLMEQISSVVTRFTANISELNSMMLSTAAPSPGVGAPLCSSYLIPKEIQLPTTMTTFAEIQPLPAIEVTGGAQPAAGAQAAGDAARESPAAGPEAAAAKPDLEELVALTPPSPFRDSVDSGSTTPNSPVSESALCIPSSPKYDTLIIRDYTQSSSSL
One may read the inhibition as the change of the read-out against control, counted positive when it falls. Low values mean a weak effect, high ones a strong effect. On to `Cc1ccc2c(c1)C(=O)N(c1ccc(C(=O)OCC(=O)c3ccc(C)c(C)c3)cc1)C2=O`, for which the inhibition amounted to 28%. The compound `Cc1cc2c(cc1C)C(=O)N(NC(=O)c1ccc(N3C(=O)C4CC=CCC4C3=O)cc1)C2=O` (stereo not drawn) had an inhibition of under 35%. The compound `O=C(COC(=O)c1ccc(N2C(=O)C3CC=CCC3C2=O)cc1)c1ccccc1` (stereo not drawn) gave an inhibition of 18%.

The compound `Cc1ccc(C(=O)CNC(=O)c2ccc(N3C(=O)C4CC=CCC4C3=O)cc2)cc1C` (stereo not drawn) showed an inhibition of under 35%.

`Cc1ccc(C(=O)COC(=O)c2ccc(N3C(=O)COCC3=O)cc2)cc1C` came in with an inhibition of 41%. For `Cc1ccc(C2CN(C(=O)c3ccc(N4C(=O)C5CC=CCC5C4=O)cc3)CCO2)cc1C` (stereo not drawn), the inhibition was under 35%. In the case of `Cc1ccc(C(=O)N2CCCN2C(=O)c2ccc(N3C(=O)C4CC=CCC4C3=O)cc2)cc1C` (stereo not drawn), the inhibition was under 35%. Turning to `Cc1ccc(C(=O)CN2C(=O)c3ccc(N4C(=O)C5CC=CCC5C4=O)cc3C2=O)cc1C` (stereo not drawn), the inhibition is under 35%.

For the compound `Cc1ccc(C(=O)NNC(=O)c2ccc(N3C(=O)C4CC=CCC4C3=O)cc2)cc1C` (stereo not drawn), the inhibition was under 35%.

Take `Cc1ccc(NC(=O)c2ccc(N3C(=O)C4CC=CCC4C3=O)cc2)cc1C` (stereo not drawn): the inhibition is under 35%. The compound `COc1ccc(C(=O)COC(=O)c2ccc(N3C(=O)C4CC=CCC4C3=O)cc2)cc1` (stereo not drawn) returned an inhibition of 39%. The same measure, in the same setting: the value for `Cc1ccc(NCC(=O)Nc2ccc(N3C(=O)C4CC=CCC4C3=O)cc2)cc1C` (stereo not drawn) was under 35%. Consider `Cc1ccc(NC(=O)Nc2ccc(N3C(=O)C4CC=CCC4C3=O)cc2)cc1C` (stereo not drawn), for which the inhibition was under 35%. `Cc1ccc(C(=O)CN(C)C(=O)c2ccc(N3C(=O)C4CC=CCC4C3=O)cc2)cc1C` (stereo not drawn): the inhibition is under 35%.

In turn, `Cc1ccc(NC(=O)NCc2ccc(N3C(=O)C4CC=CCC4C3=O)cc2)cc1C` (stereo not drawn) returned an inhibition of under 35%.

Turning to `Cc1ccc(CNC(=O)Nc2ccc(N3C(=O)C4CC=CCC4C3=O)cc2)cc1C` (stereo not drawn), the inhibition is under 35%.

Regarding `Cc1ccc(OCCCNC(=O)c2ccc(N3C(=O)C4CC=CCC4C3=O)cc2)cc1C` (stereo not drawn), the inhibition was under 35%. For `CC1(C)CCC(C)(C)c2cc(C(=O)COC(=O)c3ccc(N4C(=O)C5CC=CCC5C4=O)cc3)ccc21` (stereo not drawn), the inhibition was determined as 32%. On the same count and under the same terms, the value for `O=C(COC(=O)c1ccc(N2C(=O)C3CC=CCC3C2=O)cc1)c1ccc2c(c1)OCO2` (stereo not drawn) was 21%; that for `Cc1ccc(C(=O)COCc2ccc(N3C(=O)C4CC=CCC4C3=O)cc2)cc1C` (stereo not drawn) was under 35%. Take `Cc1ccc(OCCNC(=O)c2ccc(N3C(=O)C4CC=CCC4C3=O)cc2)cc1C` (stereo not drawn): the inhibition is under 35%. As to `Cc1ccc(C(=O)COC(=O)c2ccc(N3C(=O)c4ccncc4C3=O)cc2)cc1C`, the inhibition was 33%. Compound `Cc1ccc(CCNC(=O)c2ccc(N3C(=O)C4CC=CCC4C3=O)cc2)cc1C` (stereo not drawn) showed an inhibition of under 35%.

`Cc1ccc(C(=O)COC(=O)c2ccc(N3C(=O)C4=C(CCC4)C3=O)cc2)cc1C`: the inhibition was determined as 10%. For the compound `Cc1ccc(CNC(=O)c2ccc(N3C(=O)C4CC=CCC4C3=O)cc2)cc1C` (stereo not drawn), the inhibition is under 35%. `Cc1ccc(C(=O)COC(=O)c2ccc(N3CCCC3=O)cc2)cc1C` gave an inhibition of 38%.

`Cc1ccc(C(=O)COC(=O)c2ccc(NC(=O)C3CC=CCC3C(=O)O)cc2)cc1C` (stereo not drawn) gave an inhibition of 34%.
